Series [1] has as its target Kynurenine/alpha-aminoadipate aminotransferase, mitochondrial (Rattus norvegicus) (UniProt Q64602). As to the kind of experiment: Ratio of Kinact to Ki for rat recombinant KAT2 using L-kynurenine as substrate. In a few lines:
(§1)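 Second-order rate constant kinact/Ki determined for human and rat KAT II; values are geometric or arithmetic means of at least three experiments (some n = 2).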

The target of series [2] is T1, Kynurenine/alpha-aminoadipate aminotransferase, mitochondrial (Homo sapiens, UniProt Q8N5Z0). The series is described as follows: Inhibition of human recombinant KAT2 assessed as conversion of L-kynurenine into kynurenic acid after 15 to 20 hrs. The method, boiled down:
(§2)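 Human and rat KAT II enzyme assays run with 30 nM enzyme; IC50 reported as geometric mean of at least three independent determinations (some n = 1 or 2).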
Target sequence in this assay (Q8N5Z0 whole entry): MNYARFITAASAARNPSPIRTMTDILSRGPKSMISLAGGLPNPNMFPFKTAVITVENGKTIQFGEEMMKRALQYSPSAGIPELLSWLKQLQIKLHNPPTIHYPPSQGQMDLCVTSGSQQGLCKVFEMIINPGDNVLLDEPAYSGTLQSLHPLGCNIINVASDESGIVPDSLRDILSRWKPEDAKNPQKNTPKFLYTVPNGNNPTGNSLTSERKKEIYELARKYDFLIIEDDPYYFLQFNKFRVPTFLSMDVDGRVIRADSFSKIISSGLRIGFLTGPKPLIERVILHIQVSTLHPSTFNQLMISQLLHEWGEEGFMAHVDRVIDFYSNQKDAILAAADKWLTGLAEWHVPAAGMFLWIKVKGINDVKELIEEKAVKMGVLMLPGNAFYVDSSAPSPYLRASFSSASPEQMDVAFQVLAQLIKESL

In series [3] the target is T1, Kynurenine/alpha-aminoadipate aminotransferase, mitochondrial. As to the kind of experiment: Ratio of Kinact to Ki for human recombinant KAT2 using L-kynurenine as substrate. The method, boiled down:
as §1
Target sequence in this assay (Q8N5Z0 30-425 limits assumed): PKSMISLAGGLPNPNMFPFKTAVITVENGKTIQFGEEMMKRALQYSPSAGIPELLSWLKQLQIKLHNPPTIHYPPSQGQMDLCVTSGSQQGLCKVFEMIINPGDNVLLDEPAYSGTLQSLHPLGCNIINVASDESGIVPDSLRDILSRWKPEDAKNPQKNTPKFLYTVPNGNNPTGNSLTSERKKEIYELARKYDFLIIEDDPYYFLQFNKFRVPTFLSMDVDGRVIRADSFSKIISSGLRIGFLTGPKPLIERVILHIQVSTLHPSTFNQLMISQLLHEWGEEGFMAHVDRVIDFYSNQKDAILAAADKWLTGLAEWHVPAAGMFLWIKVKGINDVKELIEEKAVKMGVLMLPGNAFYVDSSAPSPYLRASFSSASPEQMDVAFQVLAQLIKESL

In series [4] the target is Kynurenine/alpha-aminoadipate aminotransferase, mitochondrial (Rattus norvegicus, UniProt Q64602). The series is described as follows: Inhibition of rat recombinant KAT2 assessed as conversion of L-kynurenine into kynurenic acid after 15 to 20 hrs. In a few lines: as §2
Chain of Kynurenine/alpha-aminoadipate aminotransferase, mitochondrial (Rattus norvegicus, UniProt Q64602) (Q64602 whole entry): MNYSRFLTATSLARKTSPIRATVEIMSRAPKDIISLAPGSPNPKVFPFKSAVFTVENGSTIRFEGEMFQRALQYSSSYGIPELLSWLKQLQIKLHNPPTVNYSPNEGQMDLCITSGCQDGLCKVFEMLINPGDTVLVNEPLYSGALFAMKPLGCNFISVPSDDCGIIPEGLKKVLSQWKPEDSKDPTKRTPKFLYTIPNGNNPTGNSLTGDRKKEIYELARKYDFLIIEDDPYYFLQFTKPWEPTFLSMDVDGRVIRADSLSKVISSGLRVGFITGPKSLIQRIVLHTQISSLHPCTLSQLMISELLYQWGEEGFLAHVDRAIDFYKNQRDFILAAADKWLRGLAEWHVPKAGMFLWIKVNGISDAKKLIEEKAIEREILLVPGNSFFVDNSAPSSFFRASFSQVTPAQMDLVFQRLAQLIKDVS
The nature of series [5]: Drug level in Sprague-Dawley rat cerebrospinal fluid at 10 mg/kg, sc after 0.25 hrs. In kind it is ADME, organism-based. On the set-up: dose 10 mg/kg, route subcutaneous. Particulars: read-out: Drug uptake. The method, boiled down: (§3)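 Rats dosed 10 mg/kg subcutaneously; drug levels measured in CSF and plasma/brain at 0.25 h post-dose; free levels derived using measured rat brain and plasma unbound fractions.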

Series [6] can be described thus: Ratio of free drug level in plasma to brain in Sprague-Dawley rat at 10 mg/kg, sc after 0.25 hrs. In kind it is ADME, organism-based. More on the design: dose 10 mg/kg, route subcutaneous. Particulars: in vivo. In a few lines: (§4)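 Rat dosed 10 mg/kg sc; drug concentrations in plasma, brain and CSF measured at 0.25 h. Free plasma and free brain levels corrected using fraction unbound from rat plasma protein binding and brain binding assays. Exposure ratios taken from free plasma, free brain and CSF concentrations.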

For series [7], the target named is Kynurenine--oxoglutarate transaminase 3 (Homo sapiens, UniProt Q6YP21). As to the kind of experiment: Inhibition of human KAT3.
Chain of Kynurenine--oxoglutarate transaminase 3 (Q6YP21 whole entry): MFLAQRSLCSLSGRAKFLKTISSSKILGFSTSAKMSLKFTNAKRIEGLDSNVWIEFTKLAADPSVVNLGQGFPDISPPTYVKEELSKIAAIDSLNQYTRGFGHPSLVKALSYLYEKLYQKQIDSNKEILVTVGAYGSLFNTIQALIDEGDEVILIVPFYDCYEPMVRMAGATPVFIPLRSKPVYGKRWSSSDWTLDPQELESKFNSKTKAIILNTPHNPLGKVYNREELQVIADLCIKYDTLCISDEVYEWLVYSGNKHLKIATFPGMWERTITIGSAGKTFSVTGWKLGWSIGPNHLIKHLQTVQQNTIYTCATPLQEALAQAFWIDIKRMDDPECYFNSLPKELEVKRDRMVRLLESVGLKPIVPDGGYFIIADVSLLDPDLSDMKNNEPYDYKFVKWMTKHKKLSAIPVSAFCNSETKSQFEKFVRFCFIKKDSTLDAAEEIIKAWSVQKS
Series [8] can be described thus: Lipophilicity, log D of the compound. Particulars: octanol/water. In kind it is physicochemical.
Another series concerns Brain. As to the kind of experiment: Free brain concentration in Sprague-Dawley rat at 10 mg/kg, sc after 0.25 hrs. The conditions noted are these: in vivo. On the set-up: dose 10 mg/kg, route subcutaneous. In kind it is ADME, organism-based. The method, boiled down:
as §3

Series [9] can be described thus: Fraction unbound in rat brain at 1 uM by equilibrium dialysis method. In kind it is ADME, tissue-based.
For series [10], the system named is Rattus norvegicus. As to the kind of experiment: Reduction of […] level in freely moving Sprague-Dawley rat dialysates from prefrontal cortex at 10 mg/kg, sc after 1 hr by microdialysis analysis relative to control. Particulars: route subcutaneous. In kind it is functional. More on the design: scale not given: the % may be the effect or the level left. In a few lines:
(§5)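 Freely moving rats given 10 mg/kg sc at time 0; KYNA in prefrontal cortex dialysates monitored over time by microdialysis; expressed as percent of each animal's basal KYNA, means ± SEM, n = 11–14 per group.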

Series [11] deals with Rattus norvegicus. The series is described as follows: Reduction of […] level in freely moving Sprague-Dawley rat dialysates from prefrontal cortex at 10 mg/kg, sc after 20 hrs by microdialysis analysis. In kind it is functional, organism-based. On the set-up: dose 10 mg/kg. In a few lines:
as §5

Series [12] is described as follows: Ratio of free drug level in cerebrospinal fluid to brain in Sprague-Dawley rat at 10 mg/kg, sc after 0.25 hrs. On the set-up: dose 10 mg/kg, route subcutaneous. The conditions noted are these: in vivo. In kind it is ADME, organism-based. In a few lines:
as §4

Series [13] is described as follows: Fraction unbound in rat plasma at 1 uM by equilibrium dialysis method. In kind it is ADME, cell-free. On the technique in general: In equilibrium dialysis free small molecules cross a membrane that holds back macromolecules.
The next series concerns Plasma. The series is described as follows: Free plasma concentration in Sprague-Dawley rat at 10 mg/kg, sc after 0.25 hrs. In kind it is ADME, organism-based. On the set-up: dose 10 mg/kg, route subcutaneous. Particulars: in vivo. In a few lines: as §3
Series [14] is described as follows: Inhibition of human KAT4.
Series [15] has as its target T2, Kynurenine--oxoglutarate transaminase 1 (Homo sapiens, UniProt Q16773).
T2 sequence (Q16773 whole entry): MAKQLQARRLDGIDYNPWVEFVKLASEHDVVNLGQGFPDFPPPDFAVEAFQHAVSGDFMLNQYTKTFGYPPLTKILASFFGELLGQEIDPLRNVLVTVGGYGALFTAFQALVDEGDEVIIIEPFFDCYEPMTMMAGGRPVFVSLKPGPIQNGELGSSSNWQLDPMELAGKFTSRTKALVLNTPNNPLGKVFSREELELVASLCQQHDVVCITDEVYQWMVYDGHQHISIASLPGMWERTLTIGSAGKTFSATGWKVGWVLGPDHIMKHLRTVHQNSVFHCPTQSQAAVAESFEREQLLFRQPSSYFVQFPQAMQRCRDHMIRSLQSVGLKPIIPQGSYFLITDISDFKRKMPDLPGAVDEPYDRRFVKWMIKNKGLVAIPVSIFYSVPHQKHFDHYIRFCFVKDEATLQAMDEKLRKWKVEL
The series is described as follows: Inhibition of human KAT1.

Active and inactive are the calls of the source. The rule behind the calls is not given here. Bounds are passed on as bounds.

As a reminder, the IC50 is the midpoint of a concentration-inhibition curve. The logD is the decadic logarithm of the distribution of all forms, ionised or not, between an organic phase and buffer at a given pH. What is called fraction unbound is the share of the substance not bound to proteins or other matrix.

Chain of Kynurenine/alpha-aminoadipate aminotransferase, mitochondrial (Rattus norvegicus) (Q64602 30-425 limits assumed): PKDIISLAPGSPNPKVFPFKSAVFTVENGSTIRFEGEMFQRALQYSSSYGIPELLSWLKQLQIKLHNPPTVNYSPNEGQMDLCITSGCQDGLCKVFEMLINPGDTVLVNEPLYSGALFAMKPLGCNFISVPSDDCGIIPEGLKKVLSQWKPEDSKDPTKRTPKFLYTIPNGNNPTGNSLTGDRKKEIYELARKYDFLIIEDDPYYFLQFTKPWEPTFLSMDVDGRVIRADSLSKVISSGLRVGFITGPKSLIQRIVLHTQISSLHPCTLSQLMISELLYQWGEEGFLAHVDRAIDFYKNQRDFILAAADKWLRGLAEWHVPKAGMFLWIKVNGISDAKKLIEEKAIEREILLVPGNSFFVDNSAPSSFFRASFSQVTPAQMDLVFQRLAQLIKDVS

In the case of `Cc1ccc2c(c1)C[C@H](N)C(=O)N2O`, the Ratio is 167 M⁻¹ s⁻¹ in series [1] and 11900 M⁻¹ s⁻¹ in [3]. Further, the IC50 in series [2] turned out to be 30 nM; in [4], 402 nM.
For `N[C@H]1Cc2ccc(Cl)cc2N(O)C1=O`, the Ratio in [1] worked out at 1170 M⁻¹ s⁻¹; in series [3], 28300 M⁻¹ s⁻¹. Moreover, the IC50 in series [2] was 29 nM; in series [4] it was 118 nM.
Take `N[C@H]1Cc2c(Cl)cccc2N(O)C1=O`: the IC50 was 349 nM in series [2] and more than 7970 nM in series [4]. Further, the Ratio in [3] came out at 9.5 M⁻¹ s⁻¹.
Consider `Cc1cccc2c1C[C@H](N)C(=O)N2O`, for which the IC50 is 319 nM in [2] and more than 10000 nM in series [4].
As for `COc1ccc2c(c1)N(O)C(=O)[C@@H](N)C2`, the Ratio was 1840 M⁻¹ s⁻¹ in series [1] and 31700 M⁻¹ s⁻¹ in [3]. Moreover, the figures for the IC50 in series [2] and in [4] were 22 nM and 137 nM, respectively.
Regarding `N[C@H]1Cc2cc(C(F)(F)F)ccc2N(O)C1=O`, the Ratio was determined as 102 M⁻¹ s⁻¹ in series [1] and 15300 M⁻¹ s⁻¹ in series [3]. The IC50 in series [2] was determined as 29 nM; in [4] it was 488 nM.
On to `CON1C(=O)[C@@H](N)Cc2ccccc21`, for which the IC50 in [2] and in [4] was more than 10000 nM throughout.
Turning to `N[C@H]1Cc2cccc(F)c2N(O)C1=O`, the Ratio was found to be 57 M⁻¹ s⁻¹ in [1] and 5310 M⁻¹ s⁻¹ in series [3]. In addition, the IC50 in series [2] was 40 nM; in series [4], 631 nM.
The like results for `Cc1ccc2c(c1)N(O)C(=O)[C@@H](N)C2` were, in that order, 590 M⁻¹ s⁻¹, 33400 M⁻¹ s⁻¹, 37 nM and 368 nM.
Take `N[C@H]1Cc2ccccc2N(O)C1=O`: the Ratio in series [1] worked out at 573 M⁻¹ s⁻¹; in series [6], 2.7; in series [12], 1.1; in series [3], 18500 M⁻¹ s⁻¹. Also, the concentration at 0.25 h in series [5] was 4.06 µM. The half-inhibitory concentration (IC50) in series [7] was 11000 nM; in series [2], 23 nM; in series [14], more than 50000 nM; in series [4], 263 nM; in [15], 22000 nM. In addition, the logD in series [8] was -0.7. The “Drug uptake(free)” value with Brain is 3.76 µM. Besides, the free fraction (fraction unbound) at 1 µM in series [9] was 0.393; in [13], 0.893. Also, in the series with Rattus norvegicus [10], the Activity worked out at 50%. Further, the result in the series with Rattus norvegicus [11] was inactive. In the series on Plasma, the “Cp(f)” value was determined as 10.2 µM.
Turning to `CC1(N)Cc2ccccc2N(O)C1=O` (configuration not stated), the IC50 in [2] and in series [4] was more than 10000 nM each time.
In the case of `N[C@H]1Cc2c(cccc2C(F)(F)F)N(O)C1=O`, the half-inhibitory concentration (IC50) in series [2] and in [4] was more than 10000 nM each time.
For the compound `N[C@H]1Cc2ccccc2NC1=O`, the IC50 in [2] is more than 10000 nM.
With `COc1cccc2c1N(O)C(=O)[C@@H](N)C2`, the figures for the IC50 in series [2] and in series [4] were 572 nM and more than 10000 nM, respectively. Further, in series [3], the Ratio worked out at 21.3 M⁻¹ s⁻¹.
As for `N[C@@H]1Cc2ccccc2N(O)C1=O`, the IC50 in series [2] came to 219 nM; in series [4] it was 1170 nM.
`N[C@H]1Cc2cc(Cl)ccc2N(O)C1=O`: the Ratio came to 465 M⁻¹ s⁻¹ in series [1] and 19000 M⁻¹ s⁻¹ in series [3]. The IC50 in series [2] was found to be 36 nM; in series [4] it was 258 nM.
Regarding `COc1cccc2c1C[C@H](N)C(=O)N2O`, the IC50 was 179 nM in series [2] and more than 4920 nM in series [4]. Further, in [3], the Ratio is 1940 M⁻¹ s⁻¹.
As to `N[C@H]1Cc2cccc(C(F)(F)F)c2N(O)C1=O`, the IC50 in [2] is 174 nM; in series [4], more than 6810 nM. Moreover, in [3], the Ratio was 541 M⁻¹ s⁻¹.
Turning to `N[C@H]1Cc2c(F)cccc2N(O)C1=O`, the IC50 in [2] came to 45 nM; in series [4], 2060 nM. In addition, in [3], the Ratio came to 6680 M⁻¹ s⁻¹.
As for `C[C@H]1c2ccccc2N(O)C(=O)[C@H]1N`, the IC50 in series [4] is more than 1330 nM.
`Cc1cccc2c1N(O)C(=O)[C@@H](N)C2`: the IC50 in [2] is 1050 nM; in series [4] it was more than 10000 nM.
On to `N[C@H]1Cc2cccc(Cl)c2N(O)C1=O`, for which the IC50 in [2] is 252 nM; in series [4], more than 10000 nM. For the same compound, in [3], the Ratio is 42 M⁻¹ s⁻¹.

Source of the values: ChEMBL document CHEMBL2046387, “Discovery of Brain-Penetrant, Irreversible Kynurenine Aminotransferase II Inhibitors for Schizophrenia” (ACS Med Chem Lett, 2012).
